Measurements: ChEMBL document CHEMBL1124576 (J Med Chem, 1989)

Legend:
Rattus norvegicus [1] = experiment: Reversal clonidine-induced mydriasis in rat, after oral administration; assay type: functional; conditions: read-out: ID50 (the source's name)
Outline: (§1)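 Rats given clonidine to induce mydriasis; test agent dosed iv or orally. Pupillary diameter measured 10 min after dosing. Value is the dose […] that reduces pupil diameter to 50% of the clonidine-induced maximum. Means of five determinations, SD under 10%. Ratio is oral over iv dose.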

Rattus norvegicus [2] = experiment: Reversal of clonidine-induced mydriasis in rat, after intravenous administration; assay type: functional; conditions: read-out: ID50 (the source's name); outline: as §1
[3] = Antilog of pA2 (Uk14304) minus PA2 (Phenylephrine) was expressed as selectivity; assay type: functional
Outline: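 Guinea pig ileum contracted by field stimulation; alpha2 antagonism read as reversal of the inhibitory effect of UK-14304 on the contraction, expressed as pA2. Selectivity index is the antilog of pA2 (UK-14304) minus pA2 (phenylephrine). Means of at least three separate determinations.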

[4] = Antilog of pKi [3H]yohimbine minus PKi [3H]-prazosin was expressed as selectivity
Oryctolagus cuniculus = species: Oryctolagus cuniculus; experiment: Inhibition of phenylephrine-induced contraction of the rabbit aorta as a measure of functional alpha-1-adrenoceptor antagonism; conditions: read-out: pA2 (converted)
Outline: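 Rabbit aorta contracted with phenylephrine; alpha1 antagonism read as reversal of the contraction, expressed as pA2. Means of at least three separate determinations.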

[5] = target: Adrenergic receptor alpha-2 (Cavia porcellus); experiment: Ability to reverse inhibitory effects of UK-14304 on the contraction of guinea pig ileum as a measure of alpha-2 adrenergic receptor antagonism.
[6] = ratio of Oral and Intravenous inhibitory concentrations against reversal of clonidine-induced Mydriasis in rat was evaluated; assay type: functional; outline: as §1
[7] = target: T1, Adrenergic receptor alpha-1 (Rattus norvegicus, UniProt P15823+P23944+P43140); experiment: Binding affinity against alpha-1 adrenergic receptor in rat cerebral cortical membrane, determined using [3H]prazosin as the radioligand
T1 sequence (P15823 whole entry): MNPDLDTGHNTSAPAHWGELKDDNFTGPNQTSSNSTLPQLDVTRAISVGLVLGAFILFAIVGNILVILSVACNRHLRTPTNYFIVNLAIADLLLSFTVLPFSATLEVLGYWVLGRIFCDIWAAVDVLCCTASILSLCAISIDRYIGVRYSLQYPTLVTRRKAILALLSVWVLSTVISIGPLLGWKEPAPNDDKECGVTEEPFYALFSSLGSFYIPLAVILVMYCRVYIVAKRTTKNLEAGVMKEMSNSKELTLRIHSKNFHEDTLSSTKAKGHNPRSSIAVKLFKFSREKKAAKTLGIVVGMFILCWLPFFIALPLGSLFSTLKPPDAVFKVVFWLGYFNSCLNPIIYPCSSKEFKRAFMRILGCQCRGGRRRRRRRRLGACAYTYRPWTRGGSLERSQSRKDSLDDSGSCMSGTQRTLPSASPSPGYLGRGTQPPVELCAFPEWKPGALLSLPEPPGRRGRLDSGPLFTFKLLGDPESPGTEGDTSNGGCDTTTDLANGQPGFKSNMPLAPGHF
T1 sequence (P23944 whole entry): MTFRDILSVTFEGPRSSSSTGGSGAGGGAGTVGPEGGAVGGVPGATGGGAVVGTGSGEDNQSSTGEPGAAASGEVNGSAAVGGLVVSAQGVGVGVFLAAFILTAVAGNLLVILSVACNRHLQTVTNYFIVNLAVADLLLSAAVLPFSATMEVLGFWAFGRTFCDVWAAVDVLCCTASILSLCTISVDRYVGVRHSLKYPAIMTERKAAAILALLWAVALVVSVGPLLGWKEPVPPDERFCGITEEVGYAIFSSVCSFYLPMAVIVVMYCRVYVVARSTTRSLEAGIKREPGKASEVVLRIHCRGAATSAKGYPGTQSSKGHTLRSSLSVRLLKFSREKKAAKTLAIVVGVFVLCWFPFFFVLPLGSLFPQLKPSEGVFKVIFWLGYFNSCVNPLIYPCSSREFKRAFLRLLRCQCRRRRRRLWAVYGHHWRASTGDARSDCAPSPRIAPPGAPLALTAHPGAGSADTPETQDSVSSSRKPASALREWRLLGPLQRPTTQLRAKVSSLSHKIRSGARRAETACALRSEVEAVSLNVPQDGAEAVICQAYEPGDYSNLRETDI
T1 sequence (P43140 whole entry): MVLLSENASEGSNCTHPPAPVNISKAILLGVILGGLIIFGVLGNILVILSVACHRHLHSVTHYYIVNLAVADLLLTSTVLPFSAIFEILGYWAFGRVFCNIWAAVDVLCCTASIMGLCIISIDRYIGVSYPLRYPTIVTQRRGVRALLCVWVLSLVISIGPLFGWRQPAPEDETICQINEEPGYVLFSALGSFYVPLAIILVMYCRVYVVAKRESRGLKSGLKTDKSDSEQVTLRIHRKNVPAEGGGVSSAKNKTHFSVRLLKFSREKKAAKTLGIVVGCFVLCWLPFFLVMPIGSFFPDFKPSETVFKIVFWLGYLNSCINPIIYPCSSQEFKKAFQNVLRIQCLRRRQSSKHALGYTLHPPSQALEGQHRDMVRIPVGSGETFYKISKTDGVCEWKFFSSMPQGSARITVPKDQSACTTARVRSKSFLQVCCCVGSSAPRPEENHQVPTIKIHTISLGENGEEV

[8] = target: T2, Adrenergic receptor alpha-2 (Rattus norvegicus, UniProt P22086+P19328+P22909); experiment: Binding affinity against alpha-2 adrenergic receptor in rat cerebral cortical membrane, determined using [3H]- yohimbine as the radioligand.
T2 sequence (P22086 whole entry): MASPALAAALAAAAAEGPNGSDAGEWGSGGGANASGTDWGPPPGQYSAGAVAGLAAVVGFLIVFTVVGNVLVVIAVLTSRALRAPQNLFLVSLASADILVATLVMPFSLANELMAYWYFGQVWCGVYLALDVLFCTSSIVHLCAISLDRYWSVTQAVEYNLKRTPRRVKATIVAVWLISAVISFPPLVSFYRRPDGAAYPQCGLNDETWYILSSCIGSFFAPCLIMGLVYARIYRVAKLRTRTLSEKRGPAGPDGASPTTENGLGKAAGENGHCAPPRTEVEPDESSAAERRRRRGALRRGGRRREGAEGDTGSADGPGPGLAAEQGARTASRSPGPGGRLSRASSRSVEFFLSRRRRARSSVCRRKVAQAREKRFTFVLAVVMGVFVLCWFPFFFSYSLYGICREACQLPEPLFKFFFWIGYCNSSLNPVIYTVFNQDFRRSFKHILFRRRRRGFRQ
T2 sequence (P19328 whole entry): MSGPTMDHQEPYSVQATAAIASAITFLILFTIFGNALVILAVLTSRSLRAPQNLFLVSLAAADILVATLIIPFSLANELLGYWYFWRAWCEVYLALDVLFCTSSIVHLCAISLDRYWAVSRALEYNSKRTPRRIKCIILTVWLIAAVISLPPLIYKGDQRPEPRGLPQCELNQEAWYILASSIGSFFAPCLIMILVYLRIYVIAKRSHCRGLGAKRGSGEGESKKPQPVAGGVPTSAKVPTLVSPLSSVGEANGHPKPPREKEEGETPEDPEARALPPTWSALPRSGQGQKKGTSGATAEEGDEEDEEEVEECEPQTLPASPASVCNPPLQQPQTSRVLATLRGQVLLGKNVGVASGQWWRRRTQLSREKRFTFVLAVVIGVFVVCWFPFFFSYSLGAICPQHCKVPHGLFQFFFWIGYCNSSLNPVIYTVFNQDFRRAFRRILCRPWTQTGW
T2 sequence (P22909 whole entry): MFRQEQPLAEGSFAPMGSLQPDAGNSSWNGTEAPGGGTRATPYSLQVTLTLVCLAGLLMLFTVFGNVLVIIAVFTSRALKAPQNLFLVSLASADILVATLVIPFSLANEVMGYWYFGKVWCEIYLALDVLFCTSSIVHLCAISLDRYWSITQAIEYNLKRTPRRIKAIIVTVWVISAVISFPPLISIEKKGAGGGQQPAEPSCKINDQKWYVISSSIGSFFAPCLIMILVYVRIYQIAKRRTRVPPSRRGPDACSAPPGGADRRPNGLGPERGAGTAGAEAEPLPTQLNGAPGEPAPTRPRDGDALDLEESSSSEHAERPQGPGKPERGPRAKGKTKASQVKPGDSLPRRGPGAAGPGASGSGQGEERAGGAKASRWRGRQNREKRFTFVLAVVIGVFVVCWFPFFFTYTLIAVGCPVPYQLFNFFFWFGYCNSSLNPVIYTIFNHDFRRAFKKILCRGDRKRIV

Rattus norvegicus [9] = experiment: Beta-adrenoceptor binding density by administering 0.5 mg/kg (once daily for 14 days) in rats; assay type: functional
Outline: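 Rats dosed 0.5 mg/kg once daily for 14 days. Cortical beta-adrenoceptor density measured as Bmax, fmol [3H]dihydroalprenolol bound per mg protein, and compared with untreated controls.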

[10] = Antilog of pKi [3H]-yohimbine minus pKi [3H]prazosin.

SMILES | ED50 (Rattus norvegicus [1]) [mg/kg] | ED50 (Rattus norvegicus [2]) [mg/kg] | Selectivity [3] | Selectivity [4] | Kb (Oryctolagus cuniculus) [µM] | pA2 [5] | Ratio [6] | Log Ki [7] | Log Ki [8] | Bmax (Rattus norvegicus [9]) [fmol/mg] | Selectivity [10]
COC(=O)[C@@H]1[C@H]2C[C@H]3c4[nH]c5ccccc5c4CCN3C[C@@H]2CC[C@@H]1O [YOHIMBINE] | 2.8 | 0.185 | – | – | – | – | – | – | – | – | –
COc1ccc2c(c1)CCN1CC3CCCN(S(C)(=O)=O)C3CC21 (stereo unspecified) | 0.21 | 0.013 | > 4000 | 15000 | > 1 | 9.7 | 16.2 | -4.99 | -9.18 | – | –
c1ccc2c(c1)OCC(C1=NCCN1)O2 (stereo unspecified) [IDAZOXAN] | 1.2 | 0.017 | – | – | – | – | – | – | – | – | –
COc1ccc2c(c1)CCN1C[C@H]3CCCN(S(C)(=O)=O)[C@@H]3C[C@@H]21 | 0.095 | 0.0065 | 4000 | 15000 | 0.794 | 9.7 | 14.6 | -5.29 | -9.45 | 57 | –
COc1ccc2c(c1)CCN1C[C@@H]3CCCN(S(C)(=O)=O)[C@H]3C[C@H]21 | > 10 | > 10 | – | > 50 | 10 | 6.5 | – | > -5 | -6.32 | – | > 50
